Results taken from ChEMBL document CHEMBL5661970 (Cancer Res, 2006).
Calls of active or inactive are those of the source. The rule behind the calls is not given here.

How the values were obtained:
[1] = target: Platelet-derived growth factor receptor beta (Homo sapiens, UniProt P09619); test: Inhibition of PDGFR-beta (unknown origin) in presence of ATP
Insulin receptor = Insulin receptor (Homo sapiens, UniProt P06213); test: Inhibition of insulin-R (unknown origin) in presence of ATP
Outline: (§1)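 Cell-free kinase assay using recombinant tyrosine kinases with 1 μmol/L ATP, run in quadruplicate. IC50 values determined.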

Focal adhesion kinase 1 = Focal adhesion kinase 1 (Homo sapiens, UniProt Q05397); test: Inhibition of Fak (unknown origin) in presence of ATP; outline: as §1
[2] = target: Mitogen-activated protein kinase 3 (Homo sapiens, UniProt P27361); test: Inhibition of ERK1 phosphorylation in VEGF-stimulated serum-starved human HUVEC cells by immunoblotting analysis; assay type: cell-based
Outline: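 HUVECs serum-starved, treated with inhibitor (DMSO stock diluted in medium), then stimulated with VEGF. Lysates run on SDS-PAGE and immunoblotted with anti-phospho-p44/42 MAPK antibody. Four independent experiments.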

HUVEC [3] = test: Antiproliferative activity against bFGF-induced human HUVEC cells assessed as cell viability incubated for 72 hrs by WST-1 assay
HUVEC [4] = test: Inhibition of cell migration in VEGF-induced serum-starved human HUVEC cells at 1 nmol/L incubated for 22 hrs by calcein AM staining based fluorescence plate reader analysis relative to control; assay type: functional
Outline: (§2)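 HUVECs starved 5 h in EBM-2 with 0.1% BSA, placed in upper chamber of microchamber plate; lower chamber held 10 ng/mL VEGF, 0.1% FBS, 0.1% BSA. Compound in both chambers. After 22 h, migrated cells stained with 4 μg/mL calcein AM, read at 485/530 nm; 100%/0% set with/without VEGF in 0.1% DMSO; n = 10.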

HUVEC [5] = test: Inhibition of cell migration in VEGF-induced serum-starved human HUVEC cells at >= 10 nmol/L incubated for 22 hrs by calcein AM staining based fluorescence plate reader analysis; assay type: functional; outline: as §2
ZR-75-1 = test: Antitumor activity against human ZR-75-1 cells xenografted in gamma-irradiation induced RH-rnu/rnu athymic rat assessed as tumor growth inhibition at 0.2 mg/kg, po administered once daily for 2 weeks and measured on day 14 relative to control; assay type: functional; details: ZR-75-1, light or radiation study, 336 h, read-out: TGI
SK-HEP1 = test: Antitumor activity against human SK-HEP1 cells xenografted in gamma-irradiation induced RH-rnu/rnu athymic rat assessed as tumor growth inhibition at 0.2 mg/kg, po administered once daily for 2 weeks and measured on day 14 relative to control; assay type: functional; details: SK-HEP1, light or radiation study, 336 h, read-out: TGI
PC-3 = test: Antitumor activity against human PC-3 cells xenografted in gamma-irradiation induced RH-rnu/rnu athymic rat assessed as tumor growth inhibition at 0.2 mg/kg, po administered once daily for 2 weeks and measured on day 14 relative to control; assay type: functional; details: PC-3, light or radiation study, 336 h, read-out: TGI
MDA-MB-231 = test: Antitumor activity against human MDA-MB-231 cells xenografted in gamma-irradiation induced RH-rnu/rnu athymic rat assessed as relative tumor volume at 1 mg/kg, po administered once daily for 2 weeks and measured on day 7; assay type: functional
Outline: (§3)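 Tumor fragments were grown in γ-irradiated (7 Gy) athymic rats, followed by once-daily oral dosing at 1 mg/kg for 2 weeks. Tumor volume was measured with calipers as length×width²×0.5. Relative tumor volume was calculated as volume on day x divided by volume on day 0.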

LoVo = test: Antitumor activity against human LoVo cells xenografted in gamma-irradiation induced RH-rnu/rnu athymic rat assessed as relative tumor volume at 1 mg/kg, po administered once daily for 2 weeks and measured on day 21; assay type: functional; outline: as §3
Calu-6 [6] = test: Antitumor activity against human Calu-6 cells xenografted in RH-rnu/rnu athymic rat assessed as increased ratio of enlarged vessels with >100 uM diameter in tumor at 1 mg/kg, po administered for 14 days by H33342 dye based fluorescence microscopic analysis relative to control; assay type: functional; details: time 14 day
Outline: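 Calu-6 tumor-bearing athymic rats, three per group, received oral drug at 0.2 or 1 mg/kg or vehicle on days 0-13. They were killed 1 min after i.v. H33342 at 20 mg/kg on day 13. 10 µm cryosections were cut from five tumor levels at least 200 µm apart and examined under UV epifluorescence. The major axis of fluorescent halos around vessels was measured by image analysis, with a Mann-Whitney test.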

Calu-6 [7] = test: Antitumor activity against human Calu-6 cells xenografted in RH-rnu/rnu athymic rat assessed as increased pericyte coverage at 1 mg/kg, po administered for 14 days by immunofluorescence staining analysis relative to control; assay type: functional; details: time 14 day
Outline: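 Calu-6 xenografted athymic rats were randomized at 273-275 mm3 and dosed orally for 2 weeks. Paraffin sections were double-stained with anti-CD31 and Cy3-anti-α-smooth muscle actin. Pericyte-associated endothelial cells were counted in six fields per tumor, with six tumors per group and Dunnett's test.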

Calu-6 [8] = test: Antitumor activity against human Calu-6 cells xenografted in RH-rnu/rnu athymic rat assessed as decreased microvessel density at 0.2 mg/kg, po administered for 14 days by immunofluorescence staining analysis relative to control; assay type: functional; parameters: scale not given: the % may be the effect or the level left; details: time 14 day
Calu-6 [9] = test: Antitumor activity against human Calu-6 cells xenografted in RH-rnu/rnu athymic rat assessed as decreased microvessel density at 1 mg/kg, po administered for 14 days by immunofluorescence staining analysis relative to control; assay type: functional; parameters: scale not given: the % may be the effect or the level left; details: time 14 day
[10] = AUC (0-infinity) in F344/N JcL-rnu athymic rat at 0.2 mg/kg, po measured upto 72 hrs by HPLC-MS/MS analysis; assay type: ADME, organism-based; details: in vivo
Outline: (§4)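 Female athymic rats, four per group, given a single oral dose suspended in 0.5% methyl cellulose in water. Tail-vein blood was drawn at set times up to 72 h. Serum was spiked with internal standard, deproteinated with acetonitrile and analysed by HPLC-MS/MS. AUCinf came from noncompartmental analysis.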

[11] = AUC (0-infinity) in F344/N JcL-rnu athymic rat at 5 mg/kg, po measured upto 72 hrs by HPLC-MS/MS analysis; assay type: ADME, organism-based; details: in vivo; outline: as §4
[12] = Apparent oral clearance in F344/N JcL-rnu athymic rat at 5 mg/kg, po measured upto 72 hrs by HPLC-MS/MS analysis; assay type: ADME, organism-based; details: in vivo
Outline: (§5)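 Female F344/N JcL-rnu rats, four per group, single p.o. dose suspended in 0.5% methyl cellulose. Tail-vein blood sampled at set times to 72 h. Serum spiked with internal standard, deproteinated with acetonitrile, analysed by HPLC-MS/MS. Parameters derived by noncompartmental analysis.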

[13] = Tmax in F344/N JcL-rnu athymic rat at 1 mg/kg, po measured upto 72 hrs by HPLC-MS/MS analysis; assay type: ADME, organism-based; details: in vivo; outline: as §5
[14] = Tmax in F344/N JcL-rnu athymic rat at 5 mg/kg, po measured upto 72 hrs by HPLC-MS/MS analysis; assay type: ADME, organism-based; details: in vivo; outline: as §5
[15] = Average concentration at steady state in F344/N JcL-rnu athymic rat at 0.2 mg/kg/day, po measured upto 72 hrs by HPLC-MS/MS analysis; assay type: ADME, organism-based; details: in vivo
Outline: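 Steady-state serum levels for repeated oral 0.2 mg/kg daily dosing were simulated from single-dose serum data (female F344/N JcL-rnu rats, four per group, tail-vein sampling to 72 h, HPLC-MS/MS, noncompartmental analysis), not measured directly.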

Calu-6 [16] = test: Antitumor activity against human Calu-6 cells xenografted in RH-rnu/rnu athymic rat assessed as tumor growth inhibition at 1.0 mg/kg, po administered once daily for 2 to 21 days by DCE-MRI analysis; details: time 2-21 day

Chain of Focal adhesion kinase 1 (Q05397 whole entry): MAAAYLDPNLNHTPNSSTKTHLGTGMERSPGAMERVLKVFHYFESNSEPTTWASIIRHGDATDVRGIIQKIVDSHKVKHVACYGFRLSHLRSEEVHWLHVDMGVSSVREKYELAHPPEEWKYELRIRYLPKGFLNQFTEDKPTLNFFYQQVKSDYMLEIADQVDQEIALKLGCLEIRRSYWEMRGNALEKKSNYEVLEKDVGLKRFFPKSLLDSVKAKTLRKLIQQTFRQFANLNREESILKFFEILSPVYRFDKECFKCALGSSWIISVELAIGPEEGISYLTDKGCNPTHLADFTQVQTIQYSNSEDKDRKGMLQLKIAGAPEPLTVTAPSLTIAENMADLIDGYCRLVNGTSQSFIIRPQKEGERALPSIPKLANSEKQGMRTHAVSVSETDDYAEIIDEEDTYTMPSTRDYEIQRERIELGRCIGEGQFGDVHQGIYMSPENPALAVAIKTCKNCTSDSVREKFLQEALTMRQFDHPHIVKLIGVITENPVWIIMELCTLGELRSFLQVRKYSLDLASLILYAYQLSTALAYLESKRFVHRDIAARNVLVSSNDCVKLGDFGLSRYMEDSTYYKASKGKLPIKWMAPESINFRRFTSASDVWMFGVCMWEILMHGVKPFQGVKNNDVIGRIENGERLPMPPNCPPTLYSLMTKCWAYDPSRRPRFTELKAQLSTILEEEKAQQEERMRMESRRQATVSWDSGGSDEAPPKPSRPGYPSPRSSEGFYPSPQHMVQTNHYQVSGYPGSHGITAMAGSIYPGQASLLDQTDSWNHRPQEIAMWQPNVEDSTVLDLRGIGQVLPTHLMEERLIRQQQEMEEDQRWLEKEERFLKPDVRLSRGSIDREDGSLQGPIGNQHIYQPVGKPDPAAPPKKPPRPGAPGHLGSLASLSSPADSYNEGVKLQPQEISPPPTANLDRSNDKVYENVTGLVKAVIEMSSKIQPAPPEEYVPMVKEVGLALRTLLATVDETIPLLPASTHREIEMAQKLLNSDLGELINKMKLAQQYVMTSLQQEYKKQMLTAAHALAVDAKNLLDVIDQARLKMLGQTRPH
Chain of Platelet-derived growth factor receptor beta (P09619 whole entry): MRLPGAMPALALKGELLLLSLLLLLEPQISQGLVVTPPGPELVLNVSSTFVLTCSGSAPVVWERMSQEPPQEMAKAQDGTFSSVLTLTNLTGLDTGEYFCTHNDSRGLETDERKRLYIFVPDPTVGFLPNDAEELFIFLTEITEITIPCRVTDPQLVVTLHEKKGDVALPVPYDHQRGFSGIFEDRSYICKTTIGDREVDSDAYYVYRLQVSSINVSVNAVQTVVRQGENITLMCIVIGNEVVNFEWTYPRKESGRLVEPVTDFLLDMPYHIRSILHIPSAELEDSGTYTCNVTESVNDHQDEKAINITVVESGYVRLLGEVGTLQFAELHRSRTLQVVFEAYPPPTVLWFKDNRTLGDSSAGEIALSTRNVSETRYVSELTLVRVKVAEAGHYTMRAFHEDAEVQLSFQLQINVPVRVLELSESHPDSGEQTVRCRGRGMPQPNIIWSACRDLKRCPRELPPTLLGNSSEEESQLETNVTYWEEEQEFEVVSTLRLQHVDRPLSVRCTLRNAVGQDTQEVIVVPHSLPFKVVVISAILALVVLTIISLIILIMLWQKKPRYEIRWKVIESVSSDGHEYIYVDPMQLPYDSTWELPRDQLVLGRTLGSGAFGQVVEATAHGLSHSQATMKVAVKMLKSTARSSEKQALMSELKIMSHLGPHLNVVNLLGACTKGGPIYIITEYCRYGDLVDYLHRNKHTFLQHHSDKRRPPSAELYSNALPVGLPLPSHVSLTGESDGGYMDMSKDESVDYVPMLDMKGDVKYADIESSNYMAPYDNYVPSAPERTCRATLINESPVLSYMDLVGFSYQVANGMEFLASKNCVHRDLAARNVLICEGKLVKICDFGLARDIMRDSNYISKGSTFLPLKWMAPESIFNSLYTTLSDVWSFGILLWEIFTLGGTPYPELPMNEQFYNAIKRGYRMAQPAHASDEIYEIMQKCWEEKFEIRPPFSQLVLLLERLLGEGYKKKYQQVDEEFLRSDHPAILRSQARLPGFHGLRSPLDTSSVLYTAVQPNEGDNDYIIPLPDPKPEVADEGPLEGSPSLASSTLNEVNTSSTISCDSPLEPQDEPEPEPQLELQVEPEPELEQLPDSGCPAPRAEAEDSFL
Chain of Mitogen-activated protein kinase 3 (P27361 whole entry): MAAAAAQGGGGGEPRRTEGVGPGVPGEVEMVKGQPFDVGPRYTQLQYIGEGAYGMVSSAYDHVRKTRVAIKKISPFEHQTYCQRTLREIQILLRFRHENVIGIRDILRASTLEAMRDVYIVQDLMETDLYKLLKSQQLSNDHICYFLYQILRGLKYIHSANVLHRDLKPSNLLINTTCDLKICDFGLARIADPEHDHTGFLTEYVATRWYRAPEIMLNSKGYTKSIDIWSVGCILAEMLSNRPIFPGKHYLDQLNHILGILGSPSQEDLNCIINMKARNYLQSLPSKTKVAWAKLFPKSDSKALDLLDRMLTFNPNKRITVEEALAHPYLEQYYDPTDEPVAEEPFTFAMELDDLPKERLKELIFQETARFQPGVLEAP
Chain of Insulin receptor (P06213 28-758 limits assumed): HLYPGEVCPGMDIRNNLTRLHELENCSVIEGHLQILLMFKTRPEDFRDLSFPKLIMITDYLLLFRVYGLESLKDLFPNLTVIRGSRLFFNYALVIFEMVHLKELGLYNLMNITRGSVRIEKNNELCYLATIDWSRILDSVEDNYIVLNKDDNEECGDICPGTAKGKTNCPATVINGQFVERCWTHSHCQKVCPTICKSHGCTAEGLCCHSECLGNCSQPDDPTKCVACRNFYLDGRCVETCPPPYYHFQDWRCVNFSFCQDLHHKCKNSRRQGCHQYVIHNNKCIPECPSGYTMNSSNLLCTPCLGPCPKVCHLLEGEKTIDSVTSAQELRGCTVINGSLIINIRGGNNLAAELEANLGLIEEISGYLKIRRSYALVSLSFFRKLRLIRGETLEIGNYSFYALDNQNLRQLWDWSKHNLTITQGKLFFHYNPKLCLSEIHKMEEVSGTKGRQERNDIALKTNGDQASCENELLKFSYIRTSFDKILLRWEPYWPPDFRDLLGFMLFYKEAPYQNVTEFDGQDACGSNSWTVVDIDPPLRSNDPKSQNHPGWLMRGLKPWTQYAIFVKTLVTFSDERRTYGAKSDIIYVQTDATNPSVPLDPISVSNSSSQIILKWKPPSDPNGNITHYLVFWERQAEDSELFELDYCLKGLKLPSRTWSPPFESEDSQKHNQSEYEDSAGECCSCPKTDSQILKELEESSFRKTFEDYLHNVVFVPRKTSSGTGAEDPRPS
Chain of Insulin receptor (P06213 763-1382 limits assumed): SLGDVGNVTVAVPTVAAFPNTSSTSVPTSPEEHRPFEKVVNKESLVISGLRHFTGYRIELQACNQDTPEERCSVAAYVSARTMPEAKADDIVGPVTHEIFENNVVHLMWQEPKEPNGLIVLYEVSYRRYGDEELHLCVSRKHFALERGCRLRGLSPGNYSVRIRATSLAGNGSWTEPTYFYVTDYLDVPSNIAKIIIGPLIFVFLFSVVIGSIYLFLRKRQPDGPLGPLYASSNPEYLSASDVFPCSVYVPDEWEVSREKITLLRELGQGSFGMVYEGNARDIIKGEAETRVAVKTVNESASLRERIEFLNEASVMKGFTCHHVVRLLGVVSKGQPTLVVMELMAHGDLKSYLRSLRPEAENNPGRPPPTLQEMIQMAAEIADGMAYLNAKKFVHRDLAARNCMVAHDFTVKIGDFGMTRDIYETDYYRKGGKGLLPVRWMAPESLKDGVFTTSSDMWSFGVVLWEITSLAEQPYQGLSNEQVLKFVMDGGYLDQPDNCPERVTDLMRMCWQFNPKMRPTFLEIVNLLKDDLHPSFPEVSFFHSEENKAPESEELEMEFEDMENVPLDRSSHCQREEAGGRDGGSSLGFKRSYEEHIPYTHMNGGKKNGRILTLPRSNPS

## COc1cc2nccc(Oc3ccc(NC(=O)Nc4cc(C)on4)c(Cl)c3)c2cc1OC [TIVOZANIB]
[1]
  IC50: 0.049 µM
Insulin receptor
  IC50: > 1 µM
Focal adhesion kinase 1
  IC50: > 1 µM
[2]
  IC50: 0.00013 µM
HUVEC [3]
  IC50: > 0.3 µM
HUVEC [4]
  inhibition at 0.001 µM: ~40%
HUVEC [5]
  inhibition: Active
ZR-75-1
  inhibition in vivo at 0.2 mg/kg: 77.2%
SK-HEP1
  inhibition in vivo at 0.2 mg/kg: 59.4%
PC-3
  inhibition in vivo at 0.2 mg/kg: 73.6%
MDA-MB-231
  Activity: 0.89
LoVo
  Activity: 0.85
Calu-6 [6]
  Activity: 30.3%
Calu-6 [7]
  Activity: 50.5%
Calu-6 [8]
  Activity: 42.5%
Calu-6 [9]
  Activity: 71.2%
[10]
  AUC(0-inf): 1.64 µg·h/mL
[11]
  AUC(0-inf): 44.5 µg·h/mL
[12]
  CL/F: 0.113 L/h/kg
[13]
  Tmax: 4.25 h
[14]
  Tmax: 3.5 h
[15]
  Cave,ss: 0.0695 µg/mL
Calu-6 [16]
  Activity: Active
